Measurements taken from ChEMBL document CHEMBL1121595, “Fluoroprostaglandins: synthesis and biological evaluation of the methyl esters of (+)-12-fluoro-, (-)-ent-12-fluoro-, (+)-15-epi-fluoro-, and (-)-ent-15 epi-12-fluoroprostaglandin F2 alpha” (1980).

How the values were obtained:
Gerbillinae = test: The compound was evaluated for the gerbil colon contraction.; type: functional
Cricetinae gen. sp. [1] = test: The compound was evaluated for the hamster uterine contraction.; type: functional, Cricetulus griseus
Cricetinae gen. sp. [2] = test: The compound was evaluated for the antifertility activity in hamster.; type: functional
In short: (§1)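 Pregnant hamsters (80–90 g), ten per compound, mated one male per female. A single subcutaneous dose in ethanol was given on day 5 of pregnancy. The minimum effective dose is the lowest dose per hamster per day that leaves no pregnancies in the group of ten. Relative potency was derived by comparing this dose with that of natural PGF2α.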

Cricetinae gen. sp. [3] = test: The compound was evaluated for the antifertility activity in hamster; no activity observed at 50 ug; type: functional, organism-based; conditions: Cricetulus griseus; in short: as §1

Structure (SMILES)	relative potency (Gerbillinae)	relative potency (Cricetinae gen. sp. [1])	relative potency (Cricetinae gen. sp. [2])	MED (Cricetinae gen. sp. [3])
CCCCC[C@H](O)/C=C/[C@@]1(F)[C@H](O)C[C@H](O)[C@@H]1C/C=C\CCCC(=O)O	0.23	0.65	25	–
CCCCC[C@@H](O)/C=C/[C@@]1(F)[C@H](O)C[C@H](O)[C@@H]1C/C=C\CCCC(=O)OC	0.011	0.022	1	–
CCCCC[C@@H](O)/C=C/[C@@]1(F)[C@H](C/C=C\CCCC(=O)OC)[C@H](O)C[C@@H]1O	0.001	0.004	0.17	–
CCCCC[C@H](O)/C=C/[C@@]1(F)[C@H](O)C[C@H](O)[C@@H]1C/C=C\CCCC(=O)OC	0.001	0.28	12.5	–
CCCCC[C@H](O)/C=C/[C@@]1(F)[C@H](C/C=C\CCCC(=O)OC)[C@H](O)C[C@@H]1O	0.0002	0.0002	–	No activity observed at 50 ug
